Results gathered from unrelated publications.
Each line is one published result; the experiments were not run side by side.
SIRT6: NAD-dependent protein deacylase sirtuin-6 (SIRT6, Homo sapiens, UniProt Q8N6T7)
ALK: ALK tyrosine kinase receptor (ALK, Homo sapiens, UniProt Q9UM73)

| SMILES | target | effect on | action | technique | setting | IC50 [nM] |
| --- | --- | --- | --- | --- | --- | --- |
| CN(Cc1ccc(NC(=O)C2=Cc3cc(-c4ccc(OCCCCCF)cc4)ccc3CCC2)cc1)C1CCOCC1 | C-C chemokine receptor type 5 (CCR5, Homo sapiens, UniProt P51681) | ligand displacement | – | radioligand | cell membranes | 2000 |
| Cc1ccccc1Sc1ccc(CONC(=O)c2ccc(C(N)=O)cc2)cc1C(F)(F)F | SIRT6 | enzyme activity | inhibitor | fluorescence | – | 1770 |
| CCOc1ccc2c(-c3cc(C)nc(Nc4cc(OC)cc(C(F)(F)F)c4)n3)cnn2n1 | Dual specificity protein kinase CLK3 (CLK3, Homo sapiens, UniProt P49761) | enzyme activity | inhibitor | – | – | > 10000 |
| O=c1cc(-c2ccccc2)oc2c1ccc1ccccc12 | Cyclin-dependent kinase 2, with cyclin E1 (CDK2, Homo sapiens, UniProt P24941) | enzyme activity | inhibitor | ADP detection | – | > 100000 |
| NC(=O)c1ccc(C(=O)NOCc2ccc(C(F)(F)F)c(Cl)c2)cc1 | SIRT6 | enzyme activity | inhibitor | fluorescence | – | 1990 |
| Oc1ccc(-c2ccc3[nH]c4ncc(/C=C/c5cccc(F)c5)cc4c3c2)cc1 | ALK | enzyme activity | inhibitor | ELISA | – | > 10000 |
| CN[C@H]1CC[C@@H](c2ccc(Cl)c(Cl)c2)c2ccccc21 | Receptor-type tyrosine-protein phosphatase C (PTPRC, Homo sapiens, UniProt P08575) | enzyme activity | inhibitor | fluorescence | – | 80000 |
| COC(=O)c1ccc(C(=O)NOCc2ccccc2)cc1 | SIRT6 | enzyme activity | inhibitor | fluorescence | – | 89700 |
| Cn1c[n+]([C@@H]2O[C@H](COP(=O)(O)OP(=O)([O-])OP(=O)(O)OC[C@H]3O[C@@H](n4cnc5c(=O)[nH]c(N)nc54)[C@H](O)[C@@H]3O)[C@@H](O)[C@H]2O)c2nc(N)[nH]c(=O)c21 | m7GpppX diphosphatase (DCPS, Homo sapiens, UniProt Q96C86) | enzyme activity | inhibitor | radiometric | – | ~30 |
| NC(=O)c1ccc(C(=O)NOCc2ccc(Oc3ccccc3)cc2)cc1 | SIRT6 | enzyme activity | inhibitor | fluorescence | – | 1910 |
| Nc1ncc2c(n1)-c1c([nH]c3ccc(-c4ccc(F)cc4)cc13)CCC2 | Myosin light chain kinase family member 4 (MYLK4, Homo sapiens, UniProt Q86YV6) | enzyme activity | inhibitor | radiometric | – | 35 |
| O=C(NO)c1ccc(C(=O)NOCc2ccc(C(F)(F)F)cc2)cc1 | SIRT6 | enzyme activity | inhibitor | fluorescence | – | 8340 |
| Cc1cc(-c2cc(C#N)ccc2O[C@H]2C[C@H]2c2ccc(F)cc2F)n[nH]1 | ALK | phosphorylation in cells | inhibitor | ELISA | – | > 1000 |
| C=C(C)[C@H](CC=C(C)C)Cc1c(O)cc(OC)c(C(=O)/C=C/c2ccc(O)cc2O)c1O | Fatty acid synthase (FASN, Gallus gallus, UniProt P12276) | enzyme activity | inhibitor | radiometric | – | 9600 |
| NC(=O)c1ccc(C(=O)NOCc2ccc(C(F)(F)F)cc2)cc1 | SIRT6 | enzyme activity | inhibitor | fluorescence | – | 3130 |
| Cc1cc(-c2ccccc2)n[nH]1 | ALK | enzyme activity | inhibitor | TR-FRET | – | > 300000 |
| Cc1cnc(-c2ccc(-c3ccc(NC(=O)Nc4c(F)cc(F)cc4F)cc3F)c3c2C(=O)NC3)[nH]1 | Angiopoietin-1 receptor (TEK, Homo sapiens, UniProt Q02763) | enzyme activity | inhibitor | – | – | 6.5 |
| Cc1nc2ccc(Cl)cc2c(=O)n1NC1=NC(=O)CS1 | Cathepsin B (CTSB, Homo sapiens, UniProt P07858) | enzyme activity | inhibitor | – | – | 74500 |
| CSc1nc(C)c(-c2ccnc(N[C@H]3CC[C@H](NC(=O)c4ccccc4)CC3)c2)[nH]1 | Mitogen-activated protein kinase 10 (MAPK10, Homo sapiens, UniProt P53779) | enzyme activity | inhibitor | ELISA | – | 1220 |
| CCn1c(-c2nc3ccc(C(=O)N4CCCC(N)C4)cc3n2C)cc2ccccc21 (stereo not shown) | Sodium channel protein type 5 subunit alpha (SCN5A, Homo sapiens, UniProt Q14524) | ion current | inhibitor | – | – | 31600 |
| COC(=O)[C@@]1(c2ccc(F)cc2F)C[C@@H]1Oc1ccc(C#N)cc1-c1cc(C)[nH]n1 (racemic) | ALK | enzyme activity | inhibitor | TR-FRET | – | 41 |
| Nc1nonc1-n1cc(C(=O)N/N=C/c2ccc(C(F)(F)F)cc2C(F)(F)F)nn1 | SIRT6 | enzyme activity | inhibitor | fluorescence | – | 2690 |
